Laboratory results reported in ChEMBL document CHEMBL1926642, “Relevance of the C-5 position to schweinfurthin induced cytotoxicity” (2011).

Columns and labels:
Assay type in all cases: functional
NCI-H226 = assay: Cytotoxicity against human NCI-H226 cells assessed as cell growth at 10 uM after 48 hrs by sulforhodamine B assay relative to control; details: NCI-H226, 48 h, read-out: Activity
How it was run: (§1)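 Compounds went through the NCI 60 cell-line screen, whose current protocol tests first at a single dose.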

PC-3 = assay: Cytotoxicity against human PC3 cells assessed as cell growth at 10 uM after 48 hrs by sulforhodamine B assay relative to control; details: PC-3, 48 h, read-out: Activity; how it was run: as §1
ACHN = assay: Cytotoxicity against human ACHN cells assessed as cell growth at 10 uM after 48 hrs by sulforhodamine B assay relative to control; details: read-out: Activity; how it was run: as §1
SNB-75 = assay: Cytotoxicity against human SNB75 cells assessed as cell growth at 10 uM after 48 hrs by sulforhodamine B assay relative to control; details: SNB-75, 48 h, read-out: Activity
HOP-92 = assay: Cytotoxicity against human HOP92 cells assessed as cell growth at 10 uM after 48 hrs by sulforhodamine B assay relative to control; details: HOP-92, 48 h, read-out: Activity; how it was run: as §1
EKVX = assay: Cytotoxicity against human EKVX cells assessed as cell growth at 10 uM after 48 hrs by sulforhodamine B assay relative to control; details: read-out: Activity; how it was run: as §1
NCI-H322M = assay: Cytotoxicity against human NCI-H322M cells assessed as cell growth at 10 uM after 48 hrs by sulforhodamine B assay relative to control; details: read-out: Activity; how it was run: as §1
OVCAR-8 = assay: Cytotoxicity against human OVCAR8 cells assessed as cell growth at 10 uM after 48 hrs by sulforhodamine B assay relative to control; details: OVCAR-8, 48 h, read-out: Activity; how it was run: as §1
NCI-H460 = assay: Cytotoxicity against human NCI-H460 cells assessed as cell growth at 10 uM after 48 hrs by sulforhodamine B assay relative to control; details: NCI-H460, 48 h, read-out: Activity; how it was run: as §1
DU-145 = assay: Cytotoxicity against human DU145 cells assessed as cell growth at 10 uM after 48 hrs by sulforhodamine B assay relative to control; details: DU-145, 48 h, read-out: Activity; how it was run: as §1
U-251 = assay: Cytotoxicity against human U251 cells assessed as cell growth at 10 uM after 48 hrs by sulforhodamine B assay relative to control; details: U-251, 48 h, read-out: Activity
CCRF-CEM = assay: Cytotoxicity against human CCRF-CEM cells assessed as cell growth at 10 uM after 48 hrs by sulforhodamine B assay relative to control; details: read-out: Activity; how it was run: as §1
SK-MEL-5 = assay: Cytotoxicity against human SK-MEL-5 cells assessed as cell growth at 10 uM after 48 hrs by sulforhodamine B assay relative to control; details: SK-MEL-5, 48 h, read-out: Activity; how it was run: as §1
786-0 = assay: Cytotoxicity against human 786-0 cells assessed as cell growth at 10 uM after 48 hrs by sulforhodamine B assay relative to control; details: 786-0, 48 h, read-out: Activity; how it was run: as §1
SK-OV-3 = assay: Cytotoxicity against human SKOV3 cells assessed as cell growth at 10 uM after 48 hrs by sulforhodamine B assay relative to control; details: SK-OV-3, 48 h, read-out: Activity; how it was run: as §1
HCT-116 = assay: Cytotoxicity against human HCT116 cells assessed as cell growth at 10 uM after 48 hrs by sulforhodamine B assay relative to control; details: HCT-116, 48 h, read-out: Activity; how it was run: as §1
SK-MEL-2 = assay: Cytotoxicity against human SK-MEL-2 cells assessed as cell growth at 10 uM after 48 hrs by sulforhodamine B assay relative to control; details: SK-MEL-2, 48 h, read-out: Activity; how it was run: as §1
SF-295 = assay: Cytotoxicity against human SF295 cells assessed as cell growth at 10 uM after 48 hrs by sulforhodamine B assay relative to control; details: SF-295, 48 h, read-out: Activity; how it was run: as §1
SF-539 = assay: Cytotoxicity against human SF539 cells assessed as cell growth at 10 uM after 48 hrs by sulforhodamine B assay relative to control; details: SF-539, 48 h, read-out: Activity; how it was run: as §1
A498 = assay: Cytotoxicity against human A498 cells assessed as cell growth at 10 uM after 48 hrs by sulforhodamine B assay relative to control; details: A498, 48 h, read-out: Activity; how it was run: as §1
SW-620 = assay: Cytotoxicity against human SW620 cells assessed as cell growth at 10 uM after 48 hrs by sulforhodamine B assay relative to control; details: SW-620, 48 h, read-out: Activity
KM12 = assay: Cytotoxicity against human KM12 cells assessed as cell growth at 10 uM after 48 hrs by sulforhodamine B assay relative to control; details: KM12, 48 h, read-out: Activity; how it was run: as §1
CAKI-1 = assay: Cytotoxicity against human Caki1 cells assessed as cell growth at 10 uM after 48 hrs by sulforhodamine B assay relative to control; details: CAKI-1, 48 h, read-out: Activity; how it was run: as §1
SF-268 = assay: Cytotoxicity against human SF268 cells assessed as cell growth at 10 uM after 48 hrs by sulforhodamine B assay relative to control; details: SF-268, 48 h, read-out: Activity; how it was run: as §1
LOX IMVI = assay: Cytotoxicity against human LOXIMVI cells assessed as cell growth at 10 uM after 48 hrs by sulforhodamine B assay relative to control; details: read-out: Activity; how it was run: as §1
IGROV-1 = assay: Cytotoxicity against human IGROV1 cells assessed as cell growth at 10 uM after 48 hrs by sulforhodamine B assay relative to control; details: IGROV-1, 48 h, read-out: Activity; how it was run: as §1
UO-31 = assay: Cytotoxicity against human UO31 cells assessed as cell growth at 10 uM after 48 hrs by sulforhodamine B assay relative to control; details: UO-31, 48 h, read-out: Activity
RPMI-8226 = assay: Cytotoxicity against human RPMI8226 cells assessed as cell growth at 10 uM after 48 hrs by sulforhodamine B assay relative to control; details: RPMI-8226, 48 h, read-out: Activity; how it was run: as §1
NCI-H522 = assay: Cytotoxicity against human NCI-H522 cells assessed as cell growth at 10 uM after 48 hrs by sulforhodamine B assay relative to control; details: NCI-H522, 48 h, read-out: Activity; how it was run: as §1
UACC-257 = assay: Cytotoxicity against human UACC257 cells assessed as cell growth at 10 uM after 48 hrs by sulforhodamine B assay relative to control; details: UACC-257, 48 h, read-out: Activity
MDA-MB-468 = assay: Cytotoxicity against human MDA-MB-468 cells assessed as cell growth at 10 uM after 48 hrs by sulforhodamine B assay relative to control; details: MDA-MB-468, 48 h, read-out: Activity; how it was run: as §1
OVCAR-5 = assay: Cytotoxicity against human OVCAR5 cells assessed as cell growth at 10 uM after 48 hrs by sulforhodamine B assay relative to control; details: OVCAR-5, 48 h, read-out: Activity; how it was run: as §1
HCC 2998 = assay: Cytotoxicity against human HCC2998 cells assessed as cell growth at 10 uM after 48 hrs by sulforhodamine B assay relative to control; details: HCC 2998, 48 h, read-out: Activity; how it was run: as §1
SNB-19 = assay: Cytotoxicity against human SNB19 cells assessed as cell growth at 10 uM after 48 hrs by sulforhodamine B assay relative to control; details: SNB-19, 48 h, read-out: Activity; how it was run: as §1

| SMILES | growth at 10 µM (NCI-H226) [%] | growth at 10 µM (PC-3) [%] | growth at 10 µM (ACHN) [%] | growth at 10 µM (SNB-75) [%] | growth at 10 µM (HOP-92) [%] | growth at 10 µM (EKVX) [%] | growth at 10 µM (NCI-H322M) [%] | growth at 10 µM (OVCAR-8) [%] | growth at 10 µM (NCI-H460) [%] | growth at 10 µM (DU-145) [%] | growth at 10 µM (U-251) [%] | growth at 10 µM (CCRF-CEM) [%] | growth at 10 µM (SK-MEL-5) [%] | growth at 10 µM (786-0) [%] | growth at 10 µM (SK-OV-3) [%] | growth at 10 µM (HCT-116) [%] | growth at 10 µM (SK-MEL-2) [%] | growth at 10 µM (SF-295) [%] | growth at 10 µM (SF-539) [%] | growth at 10 µM (A498) [%] | further results |
| --- | --- | --- | --- | --- | --- | --- | --- | --- | --- | --- | --- | --- | --- | --- | --- | --- | --- | --- | --- | --- | --- |
| COCc1cc(/C=C/c2cc(O)c(C/C=C(\C)CCC=C(C)C)c(OC)c2)cc2c1O[C@]1(C)CC[C@@H](O)C(C)(C)[C@H]1C2 | 120 | 79 | 103 | 84.2 | 108 | 118 | 167 | 103 | 105 | 105 | 83.6 | 81.9 | 108 | 69.8 | 145 | 68.5 | 109 | 133 | 89.9 | 140 | growth at 10 µM (SW-620): 129%; growth at 10 µM (KM12): 123%; growth at 10 µM (CAKI-1): 118%; growth at 10 µM (SF-268): 97.1%; growth at 10 µM (LOX IMVI): 92.7%; growth at 10 µM (IGROV-1): 65.3%; growth at 10 µM (UO-31): 98.4%; growth at 10 µM (RPMI-8226): 65.9%; growth at 10 µM (NCI-H522): 72.2%; growth at 10 µM (UACC-257): 116%; growth at 10 µM (MDA-MB-468): 116%; growth at 10 µM (OVCAR-5): 114%; growth at 10 µM (HCC 2998): 99.3%; growth at 10 µM (SNB-19): 96.4% |
| COc1cc(/C=C/c2cc(Br)c3c(c2)C[C@@H]2C(C)(C)[C@H](O)CC[C@@]2(C)O3)cc(O)c1C/C=C(\C)CCC=C(C)C | 117 | 87.6 | 104 | 91.2 | 127 | 107 | 102 | 108 | 108 | 91.3 | 86.3 | 85.3 | 99.3 | 96 | 116 | 84.5 | 112 | 109 | 91.2 | 94.7 | growth at 10 µM (SW-620): 119%; growth at 10 µM (KM12): 97.3%; growth at 10 µM (CAKI-1): 107%; growth at 10 µM (SF-268): 88.5%; growth at 10 µM (LOX IMVI): 105%; growth at 10 µM (IGROV-1): 63.1%; growth at 10 µM (UO-31): 91%; growth at 10 µM (RPMI-8226): 75%; growth at 10 µM (NCI-H522): 81.5%; growth at 10 µM (UACC-257): 100%; growth at 10 µM (MDA-MB-468): 110%; growth at 10 µM (OVCAR-5): 105%; growth at 10 µM (HCC 2998): 103%; growth at 10 µM (SNB-19): 106% |
